In article PMC8518816 (Chemmedchem, 2021):

Assays:
TCPTP = molecular target: T1, TCPTP (Homo sapiens, UniProt P17706); test: TCPTP enzyme inhibition; type: biochemical; conditions: read-out: % Inhib. TCPTP @ 1 μM
T1 sequence (P17706 1-341 limits assumed): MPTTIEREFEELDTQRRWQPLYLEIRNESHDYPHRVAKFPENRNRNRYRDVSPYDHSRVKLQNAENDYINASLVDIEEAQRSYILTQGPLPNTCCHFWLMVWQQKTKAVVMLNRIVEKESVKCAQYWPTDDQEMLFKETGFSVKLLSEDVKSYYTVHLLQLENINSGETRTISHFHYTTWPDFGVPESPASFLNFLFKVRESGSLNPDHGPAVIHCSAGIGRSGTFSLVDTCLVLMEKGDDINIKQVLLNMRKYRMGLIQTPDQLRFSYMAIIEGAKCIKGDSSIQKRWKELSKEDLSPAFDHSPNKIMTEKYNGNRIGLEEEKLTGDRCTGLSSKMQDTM
Method in brief: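 Selectivity counter-screen using recombinant 341-amino-acid TCPTP mixed with test compound at 1 μM. Substrate pNPP added, and hydrolysis read as absorbance increase at 405 nm. Each point run in duplicate; output is percent inhibition.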

PTP1B = molecular target: T2, PTP1B (Homo sapiens, UniProt P18031); test: PTP1B enzyme inhibition; type: biochemical; conditions: for inhibition at 1 µM: read-out: % Inhib. PTP1B @ 1 μM
T2 sequence (P18031 1-322 limits assumed): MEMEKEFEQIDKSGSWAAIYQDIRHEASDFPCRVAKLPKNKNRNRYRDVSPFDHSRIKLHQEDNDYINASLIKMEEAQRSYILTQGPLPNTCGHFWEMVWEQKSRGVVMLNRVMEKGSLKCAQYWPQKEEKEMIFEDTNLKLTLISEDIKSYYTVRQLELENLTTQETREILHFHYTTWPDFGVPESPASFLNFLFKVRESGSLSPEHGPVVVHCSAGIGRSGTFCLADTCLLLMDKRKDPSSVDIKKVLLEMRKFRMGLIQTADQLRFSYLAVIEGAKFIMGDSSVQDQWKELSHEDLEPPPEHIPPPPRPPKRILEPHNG
Method in brief: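 Recombinant 322-amino-acid PTP1B preincubated with test compound; pNPP substrate then added and hydrolysis followed as absorbance increase at 405 nm. IC50 fitted from increasing compound concentrations, each point in duplicate. Percent inhibition also taken at 1 μM.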

C2 C12 myotubes = test: Glucose uptake; type: cell-based, Mouse; conditions: 2 μM, 90 min, 2-NBDG 0.1 mM
Method in brief: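 Mouse C2C12 myoblasts grown in DMEM with 10 % heat-inactivated FBS and penicillin/streptomycin (37 °C, 5 % CO2), then differentiated in DMEM with 2 % horse serum, changed every 48 h. Test compound at 2 μM for 90 min (insulin 10 nM, 30 min as positive control), then 0.1 mM 2-NBDG for 30 min. Washed three times with cold PBS. Intracellular fluorescence minus no-2-NBDG autofluorescence, corrected for BCA protein, relative to vehicle; 5 independent experiments, mean ± S.E.M.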

[1] = IC50±SD, soluble 322 amino acids PTP1B, pNPP substrate
[2] = pIC50, soluble 322 amino acids PTP1B

Row | SMILES | inhibition at 1 µM (TCPTP) [%] | IC50 (PTP1B; [1]) [nM] | IC50 (PTP1B; [2]) [nM] | inhibition at 1 µM (PTP1B) [%] | SI (selectivity index, percentage inhibition ratio PTP1B/TCPTP at 1 μM) (PTP1B) | increase of glucose uptake with respect to control cells (C2 C12 myotubes) [%]
1 | CC1Nc2ccccc2-n2nnnc21 (stereo not shown) [Compound 10, 4‐Methyl‐4,5‐dihydrotetrazolo[1,5‐a]quinoxaline] | 35 | 2170 ± 80 | 2190 | 37 | – | –
2 | Cc1nc2ccccc2n2nnnc12 [Compound 4, 4‐Methyltetrazolo[1,5‐a]quinoxaline] | 50 | 1480 ± 70 | 1510 | 46 | – | –
3 | Cc1nc2ccccc2n2ccnc12 [Compound 2, 4‐Methylimidazo[1,2‐a]quinoxaline] | 44 | 460 ± 40 | 468 | 87 | 1.97 | 15

Now from value to compound, other results behind:

Row | inhibition at 1 µM (TCPTP) [%] | IC50 (PTP1B; [1]) [nM] | IC50 (PTP1B; [2]) [nM] | inhibition at 1 µM (PTP1B) [%] | SI (selectivity index, percentage inhibition ratio PTP1B/TCPTP at 1 μM) (PTP1B) | SMILES | increase of glucose uptake with respect to control cells (C2 C12 myotubes) [%]
4 | 54 | – | – | 51 | 0.94 | Cc1nc2ccccc2n2cccc12 [Compound 1, 4‐methylpyrrolo[1,2‐a]quinoxaline] | –
5 | 55 | 790 ± 10 | 794 | 70 | 1.27 | Cc1nc2ccccc2n2cnnc12 [Compound 3, 4‐Methyl[1,2,4]triazolo[4,3‐a]quinoxaline] | ~30
6 | 68 | 620 ± 200 | 631 | 80 | 1.17 | c1ccc2c(c1)ncc1nnnn12 [Compound 9, Tetrazolo[1,5‐a]quinoxaline] | –
